“And” between values parts separate entries of the source, which are not always exact repeats. Equal values may be shown once.
System: U2OS
Test: Multiplex assay against U2OS
Type: toxicity, cell-based
Settings: human
Outline: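 Cells stained live at seeding with Hoechst33342, BioTracker Green Microtubule Cytoskeleton Dye, MitoTracker Red and Annexin V Alexa Fluor 680 were imaged on a CQ1 microscope at 37°C and 5% CO2 after compound addition. Their classification by CellPathfinder machine-learning gating ran from Hoechst high-intensity objects versus normal cells, to healthy, pyknosed or fragmented nuclei among normal cells, to mitotic or apoptotic among pyknosed cells. Tubulin, mitochondrial-mass and membrane-permeability phenotypes are per cents of healthy-nucleus cells.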

[1] = 12 h, 1 µM, compound concentration 1 uM
[2] = 12 h, 10 µM, compound concentration 10 uM
[3] = 24 h, 1 µM, compound concentration 1 uM
[4] = 24 h, 10 µM, compound concentration 10 uM
[5] = 48 h, 1 µM, compound concentration 1 uM
[6] = 48 h, 10 µM, compound concentration 10 uM

SMILES: Cc1c(Cc2ccc3ccccc3n2)c2cc(F)ccc2n1CC(=O)O [TIMAPIPRANT]
- Population Apoptotic (%) [1]: 84% and 83%
- Population Fragmented Nuclei (%) [1]: 21% and 22%
- Population Healthy Nuclei (%) [1]: 69% and 70%
- Population Hoechst High Intensity Objects (%) [1]: 2% and 1%
- Population Membrane Permeable-Phenotype (%) [1]: 3% and 4%
- Population Mitochondria Different-Phenotype (%) [1]: 1% and 4%
- Population Mitotic Cells (%) [1]: 16%
- Population Normal (%) [1]: 97% and 98%
- Population Pyknosed Nuclei (%) [1]: 8% and 6%
- Population Tubulin-Different-Phenotype (%) [1]: 1% and 3%
- Population Apoptotic (%) [2]: 75% and 68%
- Population Fragmented Nuclei (%) [2]: 30% and 12%
- Population Healthy Nuclei (%) [2]: 62% and 75%
- Population Hoechst High Intensity Objects (%) [2]: 2% and 0%
- Population Membrane Permeable-Phenotype (%) [2]: 4% and 6%
- Population Mitochondria Different-Phenotype (%) [2]: 1% and 3%
- Population Mitotic Cells (%) [2]: 25% and 31%
- Population Normal (%) [2]: 97% and 99%
- Population Pyknosed Nuclei (%) [2]: 6% and 12%
- Population Tubulin-Different-Phenotype (%) [2]: 2% and 3%
- Total Cell Count [2]: 244 and 132
- Population Apoptotic (%) [3]: 96% and 100%
- Population Fragmented Nuclei (%) [3]: 18% and 19%
- Population Healthy Nuclei (%) [3]: 73%
- Population Hoechst High Intensity Objects (%) [3]: 1%
- Population Membrane Permeable-Phenotype (%) [3]: 6% and 7%
- Population Mitochondria Different-Phenotype (%) [3]: 3% and 2%
- Population Mitotic Cells (%) [3]: 3% and 0%
- Population Normal (%) [3]: 98%
- Population Pyknosed Nuclei (%) [3]: 7%
- Population Tubulin-Different-Phenotype (%) [3]: 4% and 3%
- Population Apoptotic (%) [4]: 94% and 72%
- Population Fragmented Nuclei (%) [4]: 26% and 18%
- Population Healthy Nuclei (%) [4]: 66% and 74%
- Population Hoechst High Intensity Objects (%) [4]: 1% and 0%
- Population Membrane Permeable-Phenotype (%) [4]: 6% and 8%
- Population Mitochondria Different-Phenotype (%) [4]: 2%
- Population Normal (%) [4]: 98% and 100%
- Population Pyknosed Nuclei (%) [4]: 6% and 7%
- Population Tubulin-Different-Phenotype (%) [4]: 3%
- Total Cell Count [4]: 278 and 152
- Population Apoptotic (%) [5]: 88% and 90%
- Population Fragmented Nuclei (%) [5]: 16% and 22%
- Population Healthy Nuclei (%) [5]: 77% and 71%
- Population Hoechst High Intensity Objects (%) [5]: 1% and 2%
- Population Membrane Permeable-Phenotype (%) [5]: 4% and 12%
- Population Mitochondria Different-Phenotype (%) [5]: 3% and 5%
- Population Mitotic Cells (%) [5]: 11% and 10%
- Population Normal (%) [5]: 98% and 97%
- Population Pyknosed Nuclei (%) [5]: 6%
- Population Tubulin-Different-Phenotype (%) [5]: 3% and 6%
- Population Apoptotic (%) [6]: 100% and 92%
- Population Fragmented Nuclei (%) [6]: 19% and 13%
- Population Healthy Nuclei (%) [6]: 74% and 80%
- Population Hoechst High Intensity Objects (%) [6]: 0% and 2%
- Population Membrane Permeable-Phenotype (%) [6]: 3% and 5%
- Population Mitochondria Different-Phenotype (%) [6]: 1% and 3%
- Population Mitotic Cells (%) [6]: 0% and 7%
- Population Normal (%) [6]: 99% and 97%
- Population Pyknosed Nuclei (%) [6]: 6%
- Population Tubulin-Different-Phenotype (%) [6]: 1% and 3%
- Total Cell Count [6]: 392 and 204

SMILES: Cc1cccc(F)c1C(=O)Nc1cnc(-c2cc3c(cc2Cl)OC(F)(F)O3)cn1 [ZEGOCRACTIN]
- Population Apoptotic (%) [1]: 54.76% and 21.05%
- Population Fragmented Nuclei (%) [1]: 1.87% and 5.79%
- Population Healthy Nuclei (%) [1]: 86.93% and 78.51%
- Population Hoechst High Intensity Objects (%) [1]: 0%
- Population Membrane Permeable-Phenotype (%) [1]: 0.61% and 6.32%
- Population Mitochondria Different-Phenotype (%) [1]: 0% and 12.63%
- Population Mitotic Cells (%) [1]: 45.24% and 78.95%
- Population Normal (%) [1]: 100%
- Population Pyknosed Nuclei (%) [1]: 11.2% and 15.7%
- Population Tubulin-Different-Phenotype (%) [1]: 0.61% and 0%
- Population Apoptotic (%) [2]: 37.66% and 30.95%
- Population Fragmented Nuclei (%) [2]: 0.97% and 1.07%
- Population Healthy Nuclei (%) [2]: 80.39% and 76.47%
- Population Hoechst High Intensity Objects (%) [2]: 0.24% and 0%
- Population Membrane Permeable-Phenotype (%) [2]: 0.6% and 8.39%
- Population Mitotic Cells (%) [2]: 62.34% and 69.05%
- Population Normal (%) [2]: 99.76% and 100%
- Population Pyknosed Nuclei (%) [2]: 18.64% and 22.46%
- Population Tubulin-Different-Phenotype (%) [2]: 3.01% and 4.9%
- Total Cell Count [2]: 414 and 187
- Population Apoptotic (%) [3]: 49.12% and 21.74%
- Population Fragmented Nuclei (%) [3]: 2.5% and 3.68%
- Population Healthy Nuclei (%) [3]: 86.54% and 82.21%
- Population Hoechst High Intensity Objects (%) [3]: 0%
- Population Membrane Permeable-Phenotype (%) [3]: 0.22% and 5.22%
- Population Mitochondria Different-Phenotype (%) [3]: 0.22% and 7.46%
- Population Mitotic Cells (%) [3]: 50.88% and 78.26%
- Population Normal (%) [3]: 100%
- Population Pyknosed Nuclei (%) [3]: 10.96% and 14.11%
- Population Tubulin-Different-Phenotype (%) [3]: 0.89% and 0.75%
- Population Apoptotic (%) [4]: 37.72% and 34.92%
- Population Fragmented Nuclei (%) [4]: 3.21% and 2.36%
- Population Healthy Nuclei (%) [4]: 75.24% and 67.92%
- Population Hoechst High Intensity Objects (%) [4]: 0%
- Population Membrane Permeable-Phenotype (%) [4]: 2.76% and 6.94%
- Population Mitotic Cells (%) [4]: 62.28% and 65.08%
- Population Normal (%) [4]: 100%
- Population Pyknosed Nuclei (%) [4]: 21.55% and 29.72%
- Population Tubulin-Different-Phenotype (%) [4]: 2.76% and 2.78%
- Total Cell Count [4]: 529 and 212
- Population Apoptotic (%) [5]: 35.96% and 56%
- Population Fragmented Nuclei (%) [5]: 3.36% and 3.03%
- Population Healthy Nuclei (%) [5]: 87.83% and 87.5%
- Population Hoechst High Intensity Objects (%) [5]: 0%
- Population Membrane Permeable-Phenotype (%) [5]: 1.69% and 2.6%
- Population Mitochondria Different-Phenotype (%) [5]: 0.34% and 5.63%
- Population Mitotic Cells (%) [5]: 64.04% and 44%
- Population Normal (%) [5]: 100%
- Population Pyknosed Nuclei (%) [5]: 8.8% and 9.47%
- Population Tubulin-Different-Phenotype (%) [5]: 1.58% and 0.43%
- Population Apoptotic (%) [6]: 51.14% and 60.82%
- Population Fragmented Nuclei (%) [6]: 5.7% and 6.6%
- Population Healthy Nuclei (%) [6]: 63.11% and 59.72%
- Population Hoechst High Intensity Objects (%) [6]: 0.14% and 0%
- Population Membrane Permeable-Phenotype (%) [6]: 2.48% and 8.72%
- Population Mitotic Cells (%) [6]: 48.86% and 39.18%
- Population Normal (%) [6]: 99.86% and 100%
- Population Pyknosed Nuclei (%) [6]: 31.2% and 33.68%
- Population Tubulin-Different-Phenotype (%) [6]: 4.97% and 4.65%
- Total Cell Count [6]: 703 and 288
